Assay outcomes (PubChem BioAssay)
OXTR ag – human OXTR agonism | 320,000 tested, 0.32% active | CHO-OTR cells, Fluo-8 calcium fluorescence; normalized: DMSO 0%, oxytocin 100% | P30559 | activation, % at 3 µM;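 active = activation above the mean of all tested compounds plus 3 SD, cutoff set per screening run, cut at about 20% in these data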;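 note: peak over basal fluorescence ratio from a 100 s FLIPR kinetic read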
V1R ag counter – activates human V1a receptor in oxytocin agonist counter-screen; CHO-V1R cells, Fluo-8 calcium fluorescence, agonist mode; 0% DMSO, 100% 3 nM vasopressin; activation, % at 3 µM; 320,000 tested, 0.25% active;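 active = activation above the mean activation of all tested compounds plus 3 SD, per screening run, cut at about 20% in these data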;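 note: signal is peak over basal fluorescence ratio across a 100 second FLIPR read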
Target sequence (P37288 whole entry, looked up): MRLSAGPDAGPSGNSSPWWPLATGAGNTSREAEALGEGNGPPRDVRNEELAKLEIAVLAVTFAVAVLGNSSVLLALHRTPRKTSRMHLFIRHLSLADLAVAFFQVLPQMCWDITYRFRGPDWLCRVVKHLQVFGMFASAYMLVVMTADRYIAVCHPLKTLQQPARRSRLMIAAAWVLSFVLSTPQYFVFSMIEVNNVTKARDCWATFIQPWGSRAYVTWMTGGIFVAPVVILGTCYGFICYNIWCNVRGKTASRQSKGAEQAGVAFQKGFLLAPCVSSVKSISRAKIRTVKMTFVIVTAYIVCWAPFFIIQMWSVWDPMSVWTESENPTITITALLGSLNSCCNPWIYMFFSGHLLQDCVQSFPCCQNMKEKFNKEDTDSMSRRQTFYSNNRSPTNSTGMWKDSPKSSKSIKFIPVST
OXTR potentiator – human OXTR potentiation. AID 2445. P30559. CHO-OTR cells, Fluo-8 calcium fluorescence, potentiator mode; 0% = oxytocin EC15, 100% = EC100. activation, % at 3 µM. 320,000 tested, 0.061% active;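 active = activation above that plate's cutoff, the mean activation of tested compounds plus 3 SD, cut at about 6.6% in these data, passing the limit was not always enough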;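 note: 100% uses oxytocin at 75 nM as the full agonist control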
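Assay system: CHO cell line stably expressing human OTR. Reagent: EC15 oxytocin agonist. Dosing: single dose, 3.0 µM nominal final compound concentration. Timing: compound 6 min at room temperature before oxytocin, 100 s read. Signal: kinetic Fluo-8 calcium fluorescence. Controls: oxytocin EC15 low and EC100 high.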
TAAR1 agonist – agonists of human TAAR1. Q96RJ0. CHO RD-HGA16 TAAR1, Fluo-8 calcium fluorescence; vehicle wells 0%, saturating PEA agonist 100%. activation, % at 3 µM. 360,000 tested, 0.99% active;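 active = activation above the mean activation of all test compounds in the run plus 3 SD, cut at about 38% in these data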
Target sequence (Q96RJ0 whole entry, looked up): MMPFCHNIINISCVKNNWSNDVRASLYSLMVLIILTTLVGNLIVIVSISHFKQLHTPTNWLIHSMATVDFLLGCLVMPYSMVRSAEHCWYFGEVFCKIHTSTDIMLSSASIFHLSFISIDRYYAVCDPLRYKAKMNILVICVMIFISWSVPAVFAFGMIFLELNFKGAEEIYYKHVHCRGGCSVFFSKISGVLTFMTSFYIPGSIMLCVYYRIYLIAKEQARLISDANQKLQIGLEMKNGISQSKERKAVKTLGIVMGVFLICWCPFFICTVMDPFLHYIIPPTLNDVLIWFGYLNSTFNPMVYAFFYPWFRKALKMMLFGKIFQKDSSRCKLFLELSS
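Repeats: no replicates (n 1) | Material: CHO-derived RD-HGA16 cells with stable Gα16 and human TAAR1 | Technique: Kinetic Fluo-8 calcium fluorescence | Schedule: 17-24 h seeding, 75 min 37 °C dye, 30 min RT | Evaluation: % activation from peak over basal fluorescence ratio, DMSO-to-PEA scaled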
TAAR1 antag – antagonists of human TAAR1; inhibition, % at 3 µM; Q96RJ0; CHO RD-HGA16 TAAR1, Fluo-8 calcium fluorescence, antagonist; 360,000 tested, 1.5% active;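 active = inhibition above a per-plate cutoff, the mean inhibition of test compounds on that plate plus 3 SD, cut at about 49% in these data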;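 note: 0% = DMSO plus EC80 beta-PEA response and 100% = DMSO alone without agonist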
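Assay system: RD-HGA16 CHO cells with stable hTAAR1 and Gα16 / Reagent: EC80 β-phenethylamine stimulus / Doses: 3 µM, single point / Timing: dye loading 75 min at 37 °C, then 30 min room temperature / Measured by: Fluo-8 intracellular calcium dye fluorescence, real-time kinetic reads / Controls: vehicle wells and EC80 agonist wells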
V1R ag confirm – human V1a receptor agonism, confirmation; shares compounds with V1R ag counter; CHO-V1R cells, Fluo-8 calcium fluorescence, agonist; activation, % at 3 µM; 180 tested, 20% active; AID 434964;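 active = average activation exceeds primary screen hit cutoff, cut at about 21% in these data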;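 note: peak over basal fluorescence ratio during a 100 s FLIPR read; 0% = DMSO only wells and 100% = 3 nM vasopressin wells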
OXTR counter – OXTR agonism, counter-screen for V1R agonists. shares compounds with V1R ag counter. CHO-OTR cells, Fluo-8 calcium fluorescence, agonist. 180 tested, 10% active. activation, % at 3 µM;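 active = mean activation over three repeats above the cutoff from the earlier oxytocin receptor agonist screen, cut at about 20% in these data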;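 note: peak over minimum fluorescence ratio within a 100 second FLIPR read; 0% = DMSO only wells and 100% = oxytocin high control wells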
TAAR1 nonsel count – counter-screen for TAAR1 antagonists: nonselective antagonists; 2,400 tested, 77% active; counterscreen cell line, calcium fluorescence, antagonist mode; inhibition, % at 3 µM; shares compounds with TAAR1 antag; in the data active = inhibition above about 22%;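 note: CHO-Ga16 host cells stimulated with ATP at an EC80 level; 0% = agonist EC80 plus vehicle and 100% = vehicle without agonist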
TAAR1 antag conf – confirmation of human TAAR1 antagonists. 2,400 tested, 40% active. TAAR1-expressing cells, fluorescence antagonist read-out. shares compounds with TAAR1 antag. inhibition, % at 3 µM; in the data active = inhibition above about 49%;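 note: CHO-Ga16 host cells challenged with agonist PEA near its EC80; 0% = agonist at EC80 plus vehicle and 100% = vehicle with no agonist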
Ga16 ag counter-1 – nonselective Ga16 agonism, counter-screen | shares compounds with TAAR1 antag | Ga16-expressing cells, calcium fluorescence, agonist counterscreen | activation, % at 3 µM | 2,400 tested, 18% active | AID 651953; in the data active = activation above about 12%;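 note: 0% = vehicle wells and 100% = saturating stimulus response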
TAAR1 ag count – TAAR1 agonism, antagonist counter-screen | activation, % at 3 µM | 2,400 tested, 2% active | hTAAR1 cell line, fluorescence activation, agonist mode | shares compounds with TAAR1 antag; in the data active = activation above about 37%;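 note: CHO cells stably expressing TAAR1 with calcium dye readout; 0% = DMSO vehicle and 100% = full agonist response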
TAAR1 ag confirm – human TAAR1 agonism, confirmed. 2,400 tested, 82% active. activation, % at 3 µM. CHO RD-HGA16 TAAR1, Fluo-8 calcium fluorescence; scaled: DMSO 0%, maximal phenethylamine 100%. shares compounds with TAAR1 agonist;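 active = activation above a cutoff set at the run's mean compound activation plus 3 SD, cut at about 39% in these data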
Ga16 ag counter-2 – counter-screen for TAAR1 agonists: nonselective agonists in parental cells; shares compounds with TAAR1 agonist; CHO-Ga16 parental, Fluo-8 calcium fluorescence; normalized to maximal ATP response, DMSO zero; activation, % at 3 µM; 2,400 tested, 50% active; AID 651787;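 active = activation above the run cutoff, the mean activation over all tested wells plus 3 SD, cut at about 12% in these data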;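 note: 0% = DMSO wells and 100% = maximal ATP response on the peak over basal ratio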
TAAR1 desensitize – counter-screen for human TAAR1 agonists: agonists that desensitize TAAR1. shares compounds with TAAR1 agonist. inhibition, % at 3 µM. 2,400 tested, 46% active. AID 651951. CHO RD-HGA16 hTAAR1, Fluo-8 calcium, beta-PEA response inhibition;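 active = inhibition above the run cutoff, the mean inhibition of all test compounds plus 3 SD, cut at about 49% in these data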;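 note: beta-PEA stimulus applied at its EC80; loss of beta-PEA calcium signal after compound pretreatment read as receptor desensitization; 0% = DMSO with beta-PEA at EC80 and 100% = DMSO alone without agonist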
Ga16 antag count – nonselective Ga16 antagonist in TAAR1 agonist counter-screen; inhibition, % at 3 µM; shares compounds with TAAR1 agonist; 2,400 tested, 39% active; CHO-Ga16 ATP-induced calcium, Fluo-8 fluorescence;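 active = inhibition above the plate's mean compound inhibition plus 3 SD, computed per plate, cut at about 22% in these data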;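 note: 0% = EC80 ATP with DMSO and 100% = DMSO wells without ATP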
* = called active by the depositor; / = not tested or not shown. The list is not random: actives were taken first. Their share in the collection is about 2.3%.

SMILES	OXTR ag	V1R ag counter	OXTR potentiator	TAAR1 agonist	TAAR1 antag	TAAR1 nonsel count	TAAR1 antag conf	Ga16 ag counter-1	TAAR1 ag count	others
COc1ccc(NC(=O)CN(C)C(=O)c2cc(-c3ccc(OC)cc3)nc3ccccc23)cc1	0	1	-14	16	70*	33*	60*	10	8
C=CCCC(=O)N1CCC(n2nccc2NC(=O)c2ccccc2C)CC1	0	1	-2	0	-6	/	/	/	/
CCc1c(C#N)c(SCCC(=O)Nc2ccc(F)cc2)nc2c1C(=O)CC(C)(C)C2	-2	4	-15	21	74*	33*	72*	9	11
COc1ccc(N(CC(=O)NCCc2ccc(OC)c(OC)c2)S(=O)(=O)c2ccc(OC)c(OC)c2)cc1	2	3	-11	8	19	/	/	/	/
CCOC(=O)c1cc2c(=O)n3ccccc3nc2n(Cc2ccco2)c1=NC(=O)c1cccc(OC)c1	-1	0	-13	9	56*	25*	33	4	2
O=C(Nc1ccc(-c2noc(CCc3ccccc3)n2)cc1)c1cccnc1	7	8	-18	24	69*	37*	51*	14*	14
O=C1ON=C(c2ccccc2)/C1=C/c1ccc(-c2ccccc2[N+](=O)[O-])o1	1	0	0	20	57*	66*	63*	19*	18
CN(C(=O)CSc1nc2ccccc2n1C)C1CCS(=O)(=O)C1 (centres undefined)	-1	0	-1	4	-20	/	/	/	/
CCCCCc1c(-c2ccccc2F)ncn1CCc1ccccc1OC	/	/	/	18	60*	39*	59*	21*	48*
Cc1cc(CN(C)C(=O)CC2C(=O)NCCN2Cc2c(F)cccc2Cl)on1 (centres undefined)	8	0	-3	1	-2	/	/	/	/
O=c1c2cnn(-c3ccc(F)cc3)c2ncn1Cc1cccnc1	2	3	-5	3	-10	/	/	/	/
Cc1ccc(-c2c(C(=O)N/N=C/c3ccco3)nnn2-c2nonc2N)cc1	9	28*	-10	88*	-1	/	/	/	/	V1R ag confirm=8;OXTR counter=11;TAAR1 ag confirm=111*;Ga16 ag counter-2=79*;TAAR1 desensitize=23;Ga16 antag count=7
CCCNS(=O)(=O)c1ccc(Oc2ncc(C(F)(F)F)cc2Cl)cc1	17	23*	-23	53*	39	/	/	/	/	V1R ag confirm=14;OXTR counter=16;TAAR1 ag confirm=40*;Ga16 ag counter-2=23*;TAAR1 desensitize=29;Ga16 antag count=17
N#Cc1ccc(-c2csc(NC(=O)/C=C/c3cccs3)n2)cc1	-1	1	-2	3	61*	40*	52*	9	4
CCOC1=C2CN(S(=O)(=O)c3ccccc3)[C@@H](c3ccccc3)C[C@H]2[C@H]2C(=O)N(c3ccccc3)C(=O)[C@H]2C1	/	/	/	7	8	/	/	/	/
O=c1[nH]c2ccccc2cc1CN(Cc1ccco1)S(=O)(=O)c1ccc(F)cc1	0	2	-11	10	54*	23*	44	10	18
CC(=O)N1CCN(Cc2cc(=O)oc3ccccc23)CC1	/	/	/	2	-13	/	/	/	/
C#CCN(C[C@H]1[C@H](OC(=O)NCc2ccc(OC)c(OC)c2)[C@H](OC(=O)NCc2ccc(OC)c(OC)c2)C[C@@H](C(=O)OC)[C@H]1C(=O)OC)S(=O)(=O)c1ccc(C)cc1	/	/	/	11	58*	27*	40	6	5
Cc1ccc(Cl)cc1-c1cc(C(=O)NCc2ccc(C(F)(F)F)cc2)[nH]n1	/	/	/	35	77*	42*	66*	32*	58*
COc1ccc(CNC(=O)C(c2ccco2)N(Cc2cccs2)C(=O)Cc2cccs2)cc1 (centres undefined)	1	9	-13	20	75*	35*	63*	9	7
CCSc1nsc(NC(=O)Nc2ccccc2F)n1	6	10	-17	14	23	/	/	/	/
Cc1ccc(C)c(N2CCN(C(=O)c3ccc(CS(=O)(=O)c4ccccc4C)o3)CC2)c1	-2	1	-13	16	64*	37*	51*	7	6
CCCCC(=O)Nc1ccc2c(c1)nc(CN1CCN(C(=O)OCC)CC1)n2C	-1	1	-9	3	-19	/	/	/	/
Cc1ccccc1OCc1nnc(SCC(=O)Nc2ccc3nc(SCC(=O)NC(C)(C)C)sc3c2)n1C	1	1	-9	22	61*	43*	62*	10	6
Cc1ccc(C(C(=O)NCC2CCCO2)N(Cc2ccccc2)C(=O)c2ccc(-c3ccccc3)[nH]2)o1 (centres undefined)	-1	-1	-10	9	67*	31*	42	8	14
CC(C)Oc1ccc(C2CC(=O)N(c3cccc(/C=C/C(=O)O)c3)C2=O)cc1 (centres undefined)	0	1	-1	0	7	/	/	/	/
COC(=O)c1cccc(N2C(=O)C[C@](Sc3ccc(C)cc3)(C(=O)OC)[C@H]2c2ccccc2)c1	/	/	/	7	82*	32*	55*	5	2
Cc1cc(C)nc(N/N=C/c2cc(Br)ccc2O)n1	0	-1	-2	-5	7	/	/	/	/
CC(=O)c1cccc(OCC(O)CNCCc2ccc(Cl)cc2)c1 (centres undefined)	2	3	-6	/	/	/	/	/	/	Ga16 ag counter-2=6;Ga16 antag count=-1
